{"data": "Measurements of several laboratories", "effect on": "cell growth or viability", "note": "Each line is one published result; the experiments were not run side by side."}
{"SMILES": "Cc1c(C(=O)O)ccc2c3n(nc12)[C@@H]1[C@H](C3)N(CC2CC2)[C@@]2(C(=O)Nc3cc(Cl)ccc32)[C@H]1c1cccc(Cl)c1F", "cell line": "human Fibroblast", "test": "ATP luminescence", "quantity": "IC50", "result": "12 nM"}
{"SMILES": "C[C@@H]1CN(c2ccc(-c3cc(C(=O)NCCOCCOCCOCCOCCOCCOCCNC(=O)/C=C/c4[nH]cc(C(=O)N[C@@H](CC(N)=O)c5ccc(F)c(Cl)c5)c4-c4ccc(Cl)cc4F)ccc3F)cc2NC(=O)c2ccc(F)cc2C(F)(F)F)C[C@H](C)N1C", "cell line": "MV4-11", "setting": "4.64 µM, 5 days", "quantity": "viability", "result": "43.9%"}
{"SMILES": "CC(C)c1ccccc1[C@@H]1CCCN1C1CC2(CCN(c3ccc(C(=O)NS(=O)(=O)c4ccc(NC[C@H]5CC[C@](C)(O)CC5)c([N+](=O)[O-])c4)c(Oc4cnc5[nH]ccc5c4)c3)CC2)C1", "cell line": "KMS-12-PE", "test": "ATP luminescence", "setting": "48 h", "quantity": "IC50", "result": "0.86 nM"}
{"SMILES": "Cn1cc(-n2cnc3c(NCc4nc5cc(Cl)c(Cl)cc5[nH]4)nc(N4CCOCC4)nc32)cn1", "cell line": "MDA-MB-468", "setting": "5 days", "quantity": "EC50", "result": "9.21 nM"}
{"SMILES": "C=CC(=O)NC1CCN(c2ncc3ncnc(Nc4ccc(Oc5ccc6c(c5)ncn6C)c(C)c4)c3n2)CC1", "cell line": "647-V", "quantity": "EC50", "result": "2320 nM"}
{"SMILES": "Cc1nc(Nc2ccc3c(c2)C(C)(C)C(=O)N3)c2ccccc2n1", "cell line": "BEAS-2B", "test": "MTT", "quantity": "IC50", "result": "38400 nM"}
{"SMILES": "C=CC(=O)N1C[C@@H](n2nc(C#Cc3c(F)cc4c(ncn4C4CC4)c3F)c(C(N)=O)c2NC)C[C@@H]1COC", "cell line": "RBE", "test": "MTT", "setting": "72 h", "quantity": "IC50", "result": "> 1000 nM"}
{"SMILES": "Cc1nc(Nc2ccc3c(c2)/C(=C/c2ccccc2)C(=O)N3C)c2ccccc2n1", "cell line": "BEAS-2B", "test": "MTT", "quantity": "IC50", "result": "20100 nM"}
{"SMILES": "CC1(C)CCC(CN2CCN(c3ccc(C(=O)NS(=O)(=O)c4ccc(NCC5CCOCC5)c([N+](=O)[O-])c4)c(Oc4cnc5[nH]ccc5c4)c3)CC2)=C(c2ccc(Cl)cc2)C1", "cell line": "MV4-11", "test": "ATP luminescence", "setting": "48 h", "quantity": "IC50", "result": "12 nM"}
{"SMILES": "Cc1nc(Nc2ccc3c(c2)/C(=C/c2ccccc2C)C(=O)N3)c2ccccc2n1", "cell line": "BEAS-2B", "test": "MTT", "quantity": "IC50", "result": "8740 nM"}
{"SMILES": "Cc1noc2c1-c1ccccc1C(c1ccc(Cl)cc1)=N[C@H]2CC(N)=O", "cell line": "MV4-11", "test": "ATP luminescence", "setting": "72 h", "quantity": "IC50", "result": "412 nM"}
{"SMILES": "COc1cc2ncnc(Nc3ccc4c(c3)/C(=C/c3ccccc3)C(=O)N4)c2cc1OC", "cell line": "BEAS-2B", "test": "MTT", "quantity": "IC50", "result": "17500 nM"}
{"SMILES": "C[C@@H]1CN(c2ccc(-c3cc(C(=O)NCCOCCOCCOCCOCCNC(=O)Cn4cc(-c5[nH]cc(C(=O)N[C@@H](CC(N)=O)c6ccc(F)c(Cl)c6)c5-c5ccc(Cl)cc5F)cn4)ccc3F)cc2NC(=O)c2c[nH]c(=O)cc2C(F)(F)F)C[C@H](C)N1C", "cell line": "MV4-11", "setting": "4.64 µM, 5 days", "quantity": "viability", "result": "27%"}
{"SMILES": "CN1Cc2c(N)cccc2C(=O)N1C1CCC(=O)NC1=O (stereo not drawn)", "cell line": "MV4-11", "test": "CCK-8", "setting": "96 h", "quantity": "IC50", "result": "< 330 nM"}
{"SMILES": "Cc1nc(Nc2ccc3c(c2)CC(=O)N3)c2ccccc2n1", "cell line": "BEAS-2B", "test": "MTT", "quantity": "IC50", "result": "8760 nM"}
